Test results published in ChEMBL document CHEMBL1275496, “In vivo pharmacodynamic target investigation for micafungin against Candida albicans and C. glabrata in a neutropenic murine candidiasis model” (Antimicrob Agents Chemother, 2008).
In brackets after ≈: the same amount, converted by molar mass. *1 amine or outer side, *2 acyl side, *3 side chain or, on linkers, in order; H or OH if unused. Where a SMILES comes first, the peptide text is derived from it. Bridges are numbered along the chain shown (N, C = ends). [ ]: non-standard residue; d: D form. The star is where a group is joined. hTyr(3S-OH,4S-OH,3'-OSO3H) = N[C@H](C(=O)O)[C@H](O)[C@@H](O)c1ccc(O)c(OS(=O)(=O)O)c1; Orn(4R-OH,5R-OH) = O=C([C@H](C[C@@H](O)[C@@H](O)N[*:3])N[*:1])[*:2]; Pro(3S-OH,4S-Me) = C[C@H]1CN[C@H](C(=O)O)[C@H]1O; X1 = CCCCCOc1ccc(-c2cc(-c3ccc(C(=O)*)cc3)no2)cc1; Gln(3R-OH) = NC(=O)C[C@@H](O)[C@H](N)C(=O)O; Hyp = O=C(O)[C@@H]1C[C@@H](O)CN1

Legend:
[1] = test system: Nakaseomyces glabratus; test: Antifungal activity against Candida glabrata isolate 33609 infected in ICR/Swiss neutropenic mouse assessed as dose required for 1-log kill after 24 hrs; type: functional
How it was run: (§1)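 Neutropenic mice (cyclophosphamide sc 150 mg/kg day −4, 100 mg/kg day −1 and +2) infected iv by tail vein 2 h before therapy. Micafungin given ip every 24 h for 4 days at six fourfold-spaced dose levels, 0.078–80 mg/kg/24 h, 3 mice per group. Kidney CFU read at 96 h. Hill-model fit; dose giving 1 log10 below start-of-therapy burden.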

[2] = AUC (0 to infinity) in Candida infected ICR/Swiss neutropenic mouse at 20 mg/kg, ip; type: ADME, organism-based; parameters: time infinity, dose 20 mg/kg, route intraperitoneal; settings: plasma
How it was run: (§2)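 Single intraperitoneal micafungin doses (80, 20, 5 mg/kg in 0.2 ml, 0.15 M NaCl) given to infected neutropenic mice. Serum was taken from 3 mice per time point at 1, 2, 4, 6, 8, 12, 24 and 48 h. Drug was measured by microbiologic assay with C. albicans K1 (LLOQ 0.12 μg/ml). Noncompartmental analysis; half-life by nonlinear least squares; AUC by trapezoidal rule.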

[3] = test system: Nakaseomyces glabratus; test: Antifungal activity against Candida glabrata isolate 35315 by CLSI method; type: functional
How it was run: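 Broth microdilution per CLSI M27-A2. The MIC was read at partial inhibition (M1) and at complete inhibition (M2) against the drug-free control. Done in duplicate on four separate occasions and reported as the mean.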

[4] = Ratio of AUC in ICR/Swiss neutropenic mouse at 1-Log kill dose of 6.70 mg/kg, ip after 24 hrs to MIC for Candida glabrata isolate 570; type: functional; settings: dose 6.7 mg/kg; route intraperitoneal
[5] = test system: Nakaseomyces glabratus; test: Fungistatic activity against Candida glabrata isolate 32930 infected in ICR/Swiss neutropenic mouse after 24 hrs; type: functional
How it was run: (§3)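 Neutropenic female ICR/Swiss mice received cyclophosphamide sc at 150 mg/kg on day −4, 100 mg/kg on day −1 and 100 mg/kg on day +2. Mice were infected iv via the tail vein, and ip micafungin in 0.15 M NaCl started 2 h later. Six dose levels from 0.078 to 80 mg/kg/24 h were given q24h for 4 days, 3 mice per dose. Kidney CFU were counted at 96 h. The static dose was derived from a sigmoid Emax (Hill) fit.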

[6] = test system: Nakaseomyces glabratus; test: Fungistatic activity against Candida glabrata isolate 33609 infected in ICR/Swiss neutropenic mouse after 24 hrs; type: functional; how it was run: as §3
[7] = Cmax in Candida infected ICR/Swiss neutropenic mouse at 80 mg/kg, ip; type: ADME, organism-based; parameters: dose 80 mg/kg, route intraperitoneal; settings: in vivo; how it was run: as §2
[8] = test system: Nakaseomyces glabratus; test: Antifungal activity against Candida glabrata isolate 32930 infected in ICR/Swiss neutropenic mouse assessed as dose required for 1-log kill after 24 hrs; type: functional; how it was run: as §1
[9] = test system: Candida albicans; test: Antifungal activity against Candida albicans; type: functional
How it was run: (§4)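 Broth microdilution MIC per CLSI M27-A2. Two endpoints were read against the drug-free control well: partial inhibition (M1, CLSI recommended) and complete inhibition (M2). Tests were run in duplicate on four separate occasions, and the value is the mean.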

[10] = test system: Nakaseomyces glabratus; test: Fungistatic activity against Candida glabrata isolate 34341 infected in ICR/Swiss neutropenic mouse after 24 hrs; type: functional; how it was run: as §3
[11] = Ratio of fAUC in ICR/Swiss neutropenic mouse at 1-Log kill dose of 1.40 mg/kg, ip after 24 hrs to MIC for Candida glabrata isolate 33609; type: functional; settings: dose 1.4 mg/kg; route intraperitoneal
[12] = Ratio of fAUC in ICR/Swiss neutropenic mouse at static dose of 1.80 mg/kg, ip after 24 hrs to MIC for Candida glabrata isolate 5592; type: functional; settings: dose 1.8 mg/kg; route intraperitoneal
[13] = Ratio of fAUC in ICR/Swiss neutropenic mouse at static dose of 2.18 mg/kg, ip after 24 hrs to MIC for Candida glabrata isolate 34341; type: functional; settings: route intraperitoneal
[14] = Ratio of fAUC in ICR/Swiss neutropenic mouse at static dose of 1.98 mg/kg, ip after 24 hrs to MIC for Candida albicans isolate 580; type: functional; settings: route intraperitoneal
[15] = test system: Candida albicans; test: Antifungal activity against Candida albicans isolate 580 infected in ICR/Swiss neutropenic mouse assessed as dose required for 1-log kill after 24 hrs; type: functional; how it was run: as §1
[16] = Ratio of AUC in ICR/Swiss neutropenic mouse at static dose of 1.80 mg/kg, ip after 24 hrs to MIC for Candida glabrata isolate 5592; type: functional; settings: dose 1.8 mg/kg; route intraperitoneal
[17] = test system: Nakaseomyces glabratus; test: Fungistatic activity against Candida glabrata isolate 5592 infected in ICR/Swiss neutropenic mouse after 24 hrs; type: functional; how it was run: as §3
[18] = Ratio of fAUC in ICR/Swiss neutropenic mouse at static dose of 0.90 mg/kg, ip after 24 hrs to MIC for Candida glabrata isolate 5376; type: functional; settings: dose 0.9 mg/kg; route intraperitoneal
[19] = test system: Nakaseomyces glabratus; test: Antifungal activity against Candida glabrata isolate 5376 infected in ICR/Swiss neutropenic mouse assessed as dose required for 1-log kill after 24 hrs; type: functional; how it was run: as §1
[20] = Ratio of fAUC in ICR/Swiss neutropenic mouse at 1-Log kill dose of 7.89 mg/kg, ip after 24 hrs to MIC for Candida glabrata isolate 33616; type: functional; settings: route intraperitoneal
[21] = AUC (0 to infinity) in Candida infected ICR/Swiss neutropenic mouse at 80 mg/kg, ip; type: ADME, organism-based; parameters: time infinity, dose 80 mg/kg, route intraperitoneal; settings: plasma; how it was run: as §2
[22] = Half life in Candida infected ICR/Swiss neutropenic mouse at 5 mg/kg, ip; type: ADME, organism-based; parameters: dose 5 mg/kg, route intraperitoneal; settings: in vivo; how it was run: as §2
[23] = Ratio of AUC in ICR/Swiss neutropenic mouse at 1-Log kill dose of 7.89 mg/kg, ip after 24 hrs to MIC for Candida glabrata isolate 33616; type: functional; settings: route intraperitoneal
[24] = Ratio of fAUC in ICR/Swiss neutropenic mouse at static dose of 3.76 mg/kg, ip after 24 hrs to MIC for Candida glabrata isolate 570; type: functional; settings: route intraperitoneal
[25] = Ratio of fAUC in ICR/Swiss neutropenic mouse at 1-Log kill dose of 3.77 mg/kg, ip after 24 hrs to MIC for Candida glabrata isolate 35315; type: functional; settings: route intraperitoneal
[26] = species on record: Homo sapiens; test: fAUC in healthy human at 100 mg/day; type: ADME, organism-based; settings: in vivo
[27] = test system: Candida albicans; test: Antifungal activity against Candida albicans isolate K1 by CLSI method; type: functional; how it was run: as §4
[28] = Ratio of AUC in ICR/Swiss neutropenic mouse at 1-Log kill dose of 1.40 mg/kg, ip after 24 hrs to MIC for Candida glabrata isolate 33609; type: functional; settings: dose 1.4 mg/kg; route intraperitoneal
[29] = test system: Candida albicans; test: Fungistatic activity against Candida albicans isolate 580 infected in ICR/Swiss neutropenic mouse after 24 hrs; type: functional; how it was run: as §3
[30] = Ratio of AUC in ICR/Swiss neutropenic mouse at 1-Log kill dose of 10.4 mg/kg, ip after 24 hrs to MIC for Candida albicans isolate 98-210; type: functional; settings: route intraperitoneal
[31] = Ratio of AUC in ICR/Swiss neutropenic mouse at 1-Log kill dose of 5.46 mg/kg, ip after 24 hrs to MIC for Candida glabrata isolate 5592; type: functional; settings: route intraperitoneal
[32] = Ratio of fAUC in ICR/Swiss neutropenic mouse at 1-Log kill dose of 5.46 mg/kg, ip after 24 hrs to MIC for Candida glabrata isolate 5592; type: functional; settings: route intraperitoneal
[33] = Ratio of AUC in ICR/Swiss neutropenic mouse at 1-Log kill dose of 4.26 mg/kg, ip after 24 hrs to MIC for Candida glabrata isolate 34341; type: functional; settings: route intraperitoneal

CCCCCOc1ccc(-c2cc(-c3ccc(C(=O)N[C@H]4C[C@@H](O)[C@@H](O)NC(=O)[C@@H]5[C@@H](O)[C@@H](C)CN5C(=O)[C@H]([C@H](O)CC(N)=O)NC(=O)[C@H]([C@H](O)[C@@H](O)c5ccc(O)c(OS(=O)(=O)O)c5)NC(=O)[C@@H]5C[C@@H](O)CN5C(=O)[C@H]([C@@H](C)O)NC4=O)cc3)no2)cc1 [MICAFUNGIN] (X1-[Orn(4R-OH,5R-OH)]T[Hyp][hTyr(3S-OH,4S-OH,3'-OSO3H)][Gln(3R-OH)][Pro(3S-OH,4S-Me)]; lactam 1-C) showed an Activity [1] of 1.4 mg/kg, an AUC(0-inf) [2] of 520 µg·h/mL and an MIC [3] of 0.12 µg/mL (≈ 0.0945 µM). It also gave an MIC50 [3] of 0.06 µg/mL (≈ 0.0472 µM), a RatioAUC/MIC [4] of 12066 and an Activity [5] of 0.06 mg/kg. The Activity [6] was 0.41 mg/kg, the Cmax [7] was 53 µg/mL and the Activity [8] was 1.69 mg/kg. The MIC50 [9] was 0.015 µg/mL (≈ 0.0118 µM), the MIC90 [9] was 0.03 µg/mL (≈ 0.0236 µM) and the Activity [10] was 2.18 mg/kg. The fAUC/MIC [11] was 6.5, the fAUC/MIC [12] was 8.4 and the fAUC/MIC [13] was 2.51. For the same compound, the fAUC/MIC [14] was 19.6, the Activity [15] was 2.36 mg/kg and the RatioAUC/MIC [16] was 3333. For the same compound, the Activity [17] was 1.8 mg/kg, the fAUC/MIC [18] was 8.9 and the Activity [19] was 2 mg/kg. The fAUC/MIC [20] was 2.2, the AUC(0-inf) [21] was 1400 µg·h/mL and the half-life [22] was 7.5 h. For the same compound, the RatioAUC/MIC [23] was 848, the fAUC/MIC [24] was 17.3 and the fAUC/MIC [25] was 4.33. It also gave a fAUC [26] of 0.32 µg·h/mL, an MIC [27] of 0.03 µg/mL (≈ 0.0236 µM) and an MIC50 [27] of 0.016 µg/mL (≈ 0.0126 µM). The RatioAUC/MIC [28] was 2600, the Activity [29] was 1.98 mg/kg and the RatioAUC/MIC [30] was 18400. The RatioAUC/MIC [31] was 10000, the fAUC/MIC [32] was 25 and the RatioAUC/MIC [33] was 1960.
